According to ChEMBL document CHEMBL1124262, “Cardiotonic agents. Synthesis and inotropic activity of a series of isoquinolin-3-ol derivatives” (J Med Chem, 1988):

Columns and labels:
Canis familiaris [1] = experiment: 50% increase in contractile force in one to three anesthetized dogs administered intravenously; assay type: functional; conditions: Canis lupus familiaris, iv
How it was run: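 Anesthetized dogs (one to three). Compound is infused iv in three to four stepwise increasing doses, each over 5 min once the previous effect has peaked. Contractile force is recorded with a Walton Brodie strain gauge on the right ventricle. The dose (μg/kg) giving a 50% rise over control CF is read from the dose-response curve, graphically (n < 3) or by linear regression (n ≥ 3).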

Phosphodiesterase 3 = Phosphodiesterase 3 (Homo sapiens, UniProt Q14432+Q13370); experiment: Inhibition of phosphodiesterase fraction III in anesthetized open chest dogs; assay type: functional, Canis lupus familiaris; conditions: target entry is the homologue from another species
How it was run: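 Enzyme is dog heart PDE-III, the third DEAE-cellulose fraction eluted at 800 mM sodium acetate. Compounds are tested at 0.01–1000 μM with 0.25 μM cAMP containing [³H]cAMP, in 0.05 M Tris-HCl pH 7.4 with 5 mM MgCl2. The reaction is stopped by heat, then snake venom converts product to adenosine. [³H]adenosine is counted by scintillation after Dowex separation. IC50 comes from ≥2 determinations, each in duplicate.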

Canis familiaris [2] = experiment: Percent change in heart rate (HR) in anesthetized open chest dogs after a iv dose of 0.875 mg/kg; assay type: functional, Canis lupus familiaris
How it was run: (§1)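 Anesthetized open-chest dogs, one drug per animal. Compound is in DMF diluted to 10% in saline, or given as the HCl salt in saline. It is infused into the femoral vein by pump at 0.58-2.2 mL/min in 3-4 stepwise cumulative doses, each over 5 min after the prior peak. Readings are CF by right-ventricle strain gauge, dP/dtmax by Millar LV catheter, HR by cardiotachometer and MAP from femoral artery, as % change from predrug control.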

Canis familiaris [3] = experiment: Change in left ventricular pressure of anaesthetized, open chest dogs following 0.875 mg/kg i.v. administration.; assay type: functional, Canis lupus familiaris, Heart left ventricle; conditions: route intravenous; how it was run: as §1
Canis familiaris [4] = experiment: Change in heart contractile force of anaesthetized, open chest dogs following 0.875 mg/kg i.v. administration.; assay type: functional, Canis lupus familiaris; conditions: route intravenous; how it was run: as §1
Canis familiaris [5] = experiment: Percent change in mean arterial blood pressure (MAP) in anesthetized open chest dogs iv administration at 0.875 mg/kg; assay type: functional, Canis lupus familiaris; how it was run: as §1
Canis familiaris [6] = experiment: Percent change in left ventricular pressure (dP/dtmax) in anesthetized dog after iv administration at 10 mg/kg; assay type: functional, Canis lupus familiaris, Heart left ventricle; how it was run: as §1
Canis familiaris [7] = experiment: Percent increase in contractile force (CF) in anesthetized open-chest dogs id administration of 10 mg/kg; assay type: functional, Canis lupus familiaris; conditions: route intraduodenal
How it was run: (§2)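 Anesthetized open-chest dogs. A 10-mL bolus is injected into the duodenum through a catheter placed 2 cm distal to the pylorus. Contractile force is measured with a Walton Brodie strain gauge sutured to the right ventricle, at a baseline tension of 100 g, and monitored continuously. Results are given as % increase from predrug control against cumulative dose.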

Canis familiaris [8] = experiment: Percent change in mean arterial blood pressure (MAP) in anesthetized open chest dogs iv administration at 0.8750 mg/kg; assay type: functional, Canis lupus familiaris; conditions: dose 0.875 mg/kg; how it was run: as §1
Canis familiaris [9] = experiment: Percent change in heart rate (HR) in anesthetized open chest dogs after a iv dose of 10 mg/kg; assay type: functional, Canis lupus familiaris; how it was run: as §1
Canis familiaris [10] = experiment: Percent change in mean arterial blood pressure (MAP) in anesthetized open chest dogs iv administration at 10 mg/kg; assay type: functional, Canis lupus familiaris; how it was run: as §1
Canis familiaris [11] = experiment: Change in heart rate of anaesthetized, open chest dogs following 0.875 mg/kg i.v. administration.; assay type: functional, Canis lupus familiaris; conditions: route intravenous; how it was run: as §1
Canis familiaris [12] = experiment: Percent increase in contractile force (CF) in anesthetized open-chest dogs iv administration of 0.925 mg/kg; assay type: functional, Canis lupus familiaris
How it was run: (§3)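 Anesthetized open-chest dogs. After a right thoracotomy, contractile force was recorded by a Walton Brodie strain gauge sutured to the right ventricle at 100 g baseline tension. Compound was given iv by infusion pump into a femoral vein, one drug per animal, in three to four stepwise increasing doses. Each dose ran over 5 min, starting once the previous dose's effect peaked. Values are % increase over predrug control vs cumulative mg/kg dose.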

Canis familiaris [13] = experiment: Percent change in mean arterial blood pressure (MAP) in anesthetized open chest dogs iv administration at 0.9250 mg/kg; assay type: functional, Canis lupus familiaris; conditions: dose 0.925 mg/kg; how it was run: as §1
Canis familiaris [14] = experiment: Percent change in left ventricular pressure (dP/dtmax) in anesthetized dog after iv administration at 0.925 mg/kg; assay type: functional, Canis lupus familiaris, Heart left ventricle; how it was run: as §1
Canis familiaris [15] = experiment: Percent change in heart rate (HR) in anesthetized open chest dogs after a iv dose of 0.925 mg/kg; assay type: functional, Canis lupus familiaris; how it was run: as §1
Canis familiaris [16] = experiment: Percent change in mean arterial blood pressure (MAP) in anesthetized open chest dogs iv administration at 1 mg/kg; assay type: functional, Canis lupus familiaris; how it was run: as §1
Canis familiaris [17] = experiment: Percent increase in left ventricular pressure (dP/dtmax) of anesthetized dog after id administration at 1 mg/kg; assay type: functional, Canis lupus familiaris, Heart left ventricle; conditions: route intraduodenal
How it was run: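 Anesthetized open-chest dogs. Left ventricular pressure was measured by Millar catheter and dP/dtmax derived. Compound was given as a 10-mL bolus into the duodenum through a catheter placed 2 cm distal to the pylorus via flank incision. Dissolved in DMF diluted to 10% in saline, or as HCl salt in saline. Response is % change over predrug control, monitored continuously.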

Canis familiaris [18] = experiment: Percent change in heart rate (HR) in anesthetized open chest dogs after a iv dose of 1 mg/kg; assay type: functional, Canis lupus familiaris; how it was run: as §1
Canis familiaris [19] = experiment: Contractile force in anesthetized open chest dogs id administration 1.00 mg/kg; assay type: functional, Canis lupus familiaris; conditions: route intraduodenal; how it was run: as §2
Canis familiaris [20] = experiment: Percent change in left ventricular pressure (dP/dtmax) in anesthetized dog after iv administration at 8.75 mg/kg; assay type: functional, Canis lupus familiaris, Heart left ventricle; how it was run: as §1
Canis familiaris [21] = experiment: Percent change in heart rate (HR) in anesthetized open chest dogs after a iv dose of 8.75 mg/kg; assay type: functional, Canis lupus familiaris; how it was run: as §1
Canis familiaris [22] = experiment: Percent change in mean arterial blood pressure (MAP) in anesthetized open chest dogs iv administration at 8.75 mg/kg; assay type: functional, Canis lupus familiaris; how it was run: as §1
Canis familiaris [23] = experiment: Percent increase in contractile force (CF) in anesthetized open-chest dogs iv administration of 8.75 mg/kg; assay type: functional, Canis lupus familiaris; how it was run: as §3
Canis familiaris [24] = experiment: Percent change in mean arterial blood pressure (MAP) in anesthetized open chest dogs iv administration at 3.75 mg/kg; assay type: functional, Canis lupus familiaris; how it was run: as §1
Canis familiaris [25] = experiment: Percent change in left ventricular pressure (dP/dtmax) in anesthetized dog after iv administration at 3.75 mg/kg; assay type: functional, Canis lupus familiaris, Heart left ventricle; how it was run: as §1
Canis familiaris [26] = experiment: Percent increase in contractile force (CF) in anesthetized open-chest dogs iv administration of 3.75 mg/kg; assay type: functional, Canis lupus familiaris; how it was run: as §3
Canis familiaris [27] = experiment: Percent change in heart rate (HR) in anesthetized open chest dogs after a iv dose of 3.75 mg/kg; assay type: functional, Canis lupus familiaris; how it was run: as §1
Canis familiaris [28] = experiment: Percent change in heart rate (HR) in anesthetized open chest dogs after a iv dose of 0.375 mg/kg; assay type: functional, Canis lupus familiaris; how it was run: as §1
Canis familiaris [29] = experiment: Percent increase in contractile force (CF) in anesthetized open-chest dogs iv administration of 0.375 mg/kg; assay type: functional, Canis lupus familiaris; how it was run: as §3
Canis familiaris [30] = experiment: Percent change in left ventricular pressure (dP/dtmax) in anesthetized dog after iv administration at 0.375 mg/kg; assay type: functional, Canis lupus familiaris, Heart left ventricle; how it was run: as §1
Canis familiaris [31] = experiment: Percent change in mean arterial blood pressure (MAP) in anesthetized open chest dogs iv administration at 0.375 mg/kg; assay type: functional, Canis lupus familiaris; how it was run: as §1
Canis familiaris [32] = experiment: (§4) Percent change in heart rate (HR) in anesthetized open chest dogs after a iv dose of 0.1 mg/kg; assay type: functional, Canis lupus familiaris; how it was run: as §1
Canis familiaris [33] = experiment: Percent increase in contractile force (CF) in anesthetized open-chest dogs id administration of 1 mg/kg; assay type: functional, Canis lupus familiaris; conditions: route intraduodenal; how it was run: as §2
Canis familiaris [34] = experiment: Percent increase in contractile force (CF) in anesthetized open-chest dogs iv administration of 0.1 mg/kg; assay type: functional, Canis lupus familiaris; how it was run: as §1
Canis familiaris [35] = experiment: (§5) Percent change in mean arterial blood pressure (MAP) in anesthetized open chest dogs iv administration at 0.1 mg/kg; assay type: functional, Canis lupus familiaris; how it was run: as §1
Canis familiaris [36] = experiment: Percent change in left ventricular pressure (dP/dtmax) in anesthetized dog after iv administration at 0.1 mg/kg; assay type: functional, Canis lupus familiaris, Heart left ventricle; how it was run: as §1
Canis familiaris [37] = experiment: as §4; assay type: functional, Canis lupus familiaris; how it was run: as §1; remark: listed apart in the source
Canis familiaris [38] = experiment: Percent increase in contractile force (CF) in anesthetized open-chest dogs id administration of 0.100 mg/kg; assay type: functional, Canis lupus familiaris; conditions: dose 0.1 mg/kg; route intraduodenal; how it was run: as §2
Canis familiaris [39] = experiment: Percent increase in contractile force (CF) in anesthetized open-chest dogs iv administration of 0.100 mg/kg; assay type: functional, Canis lupus familiaris; conditions: dose 0.1 mg/kg; how it was run: as §1
Canis familiaris [40] = experiment: as §5; assay type: functional, Canis lupus familiaris; how it was run: as §1; remark: listed apart in the source

COc1cc(OC)c2c(C)nc(O)cc2c1
ED50 (Canis familiaris [1]): 0.375 mg/kg | IC50 (Phosphodiesterase 3): 80 µM | Change (Canis familiaris [2]): 13% | Increase (Canis familiaris [3]): 62% | Increase (Canis familiaris [4]): 91% | Change (Canis familiaris [5]): -18%

COC(=O)CCc1c(O)nc(C)c2cc(OC)c(OC)cc12
ED50 (Canis familiaris [1]): 0.165 mg/kg | Increase (Canis familiaris [6]): 52% | Increase (Canis familiaris [7]): 105% | IC50 (Phosphodiesterase 3): 35 µM | Change (Canis familiaris [8]): -12% | Change (Canis familiaris [9]): 12% | Change (Canis familiaris [10]): -11% | Increase (Canis familiaris [3]): 78% | Increase (Canis familiaris [4]): 140% | Change (Canis familiaris [11]): 34%

COc1ccc2c(C)nc(O)cc2c1
ED50 (Canis familiaris [1]): 0.6 mg/kg | IC50 (Phosphodiesterase 3): 160 µM | Increase (Canis familiaris [12]): 65% | Change (Canis familiaris [13]): 0% | Increase (Canis familiaris [14]): 56% | Change (Canis familiaris [15]): 8%

CCCc1c(O)nc(C)c2cc(OC)c(OC)cc12
ED50 (Canis familiaris [1]): 0.125 mg/kg | Change (Canis familiaris [16]): 3% | IC50 (Phosphodiesterase 3): 5 µM | Change (Canis familiaris [8]): 4% | Increase (Canis familiaris [17]): 20% | Change (Canis familiaris [18]): 5% | Increase (Canis familiaris [3]): 55% | Increase (Canis familiaris [4]): 108% | Increase (Canis familiaris [19]): 20% | Change (Canis familiaris [11]): 22%

COc1ccc2cc(O)ncc2c1OC
Increase (Canis familiaris [20]): 34% | Change (Canis familiaris [21]): 13% | Change (Canis familiaris [22]): -7% | Increase (Canis familiaris [23]): 60%

Cc1nc(O)cc2cc3c(cc12)OCO3
Change (Canis familiaris [24]): -10% | Increase (Canis familiaris [25]): 32% | Increase (Canis familiaris [26]): 82% | Change (Canis familiaris [27]): 13%

COc1cc2c(C)nc(OC(C)=O)c(Br)c2cc1OC
Change (Canis familiaris [28]): 15% | Increase (Canis familiaris [29]): 117% | Increase (Canis familiaris [30]): 60% | Change (Canis familiaris [31]): -33%

COc1cc2c(C)nc(O)c(C)c2cc1OC
ED50 (Canis familiaris [1]): 0.04 mg/kg | Change (Canis familiaris [16]): -6% | IC50 (Phosphodiesterase 3): 10 µM | Change (Canis familiaris [32]): 15% | Increase (Canis familiaris [33]): 64% | Increase (Canis familiaris [34]): 80% | Increase (Canis familiaris [17]): 30% | Change (Canis familiaris [18]): 8% | Change (Canis familiaris [35]): -4% | Increase (Canis familiaris [36]): 48%

Cc1[nH]c(=O)c(C#N)cc1-c1ccncc1 [MILRINONE]
Change (Canis familiaris [37]): 14% | Change (Canis familiaris [32]): 15% | Increase (Canis familiaris [17]): 36% | Change (Canis familiaris [35]): -3% | Increase (Canis familiaris [38]): 85% | Increase (Canis familiaris [39]): 105% | Increase (Canis familiaris [36]): 76% | Change (Canis familiaris [40]): -13%
